The results in this text go back to ChEMBL document CHEMBL4396927, “Fluorescent Imidazo[1,5-a]pyridinium Salt for a Potential Cancer Therapy Agent” (ACS Med Chem Lett, 2019).

Calls of active or inactive are those of the source. The calls are words filed in the database; no cut-off is given here.

For data set [1], the system named is Enterobacteria phage phiX174. Description: Induction of DNA cleavage in supercoiled phiX174 RF I DNA assessed as formation of nicked circular DNA irradiated with 365 nm UVA-LED light under N2 condition measured up to 60 mins by RE-DYE based agarose gel electrophoresis method.
The nature of data set [2]: Drug distribution in human HeLa cell cytoplasm assessed as increase in hydroxyl radical at 2.5 x 10^-4 mol/L preincubated for 24 hrs followed by irradiation with 365 nm UVA-LED light measured at 5 mins interval for 30 mins by OxiORANGE stress marker based laser confocal microscopic analysis. Type of data set: ADME, subcellular. The settings on record: 0.5 h, 250 µM. In short, it runs like this:
(§1)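 Live HeLa cells, with or without the salt, were loaded with OxiORANGE (hydroxyl radical) or MitoROS 580 (superoxide) and imaged during UV irradiation for 30 min. Blue fluorescence was taken through a DAPI filter and red through a TRITC filter. Intensities were quantified at endosomal positions, in cytoplasm and for the red probe.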

Data set [3] has as its system Enterobacteria phage phiX174. Description: Induction of DNA cleavage in supercoiled phiX174 RF I DNA assessed as DNA photo cleavage irradiated with 365 nm UVA-LED light in presence of KI measured up to 60 mins by RE-DYE based agarose gel electrophoresis method. In outline: (§2)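 Supercoiled ΦX174 RF I DNA in TE, with the salt in H2O, was irradiated with UVA-LED for 1, 10, 30, 60 or 180 min. A DNA-only irradiated control was included. Scavenger runs added 1.0 × 10–3 mol L–1 NaN3, KI, DMSO or t-BuOH with 60 min irradiation. Samples were resolved on 0.9% agarose in TAE (40 mmol L–1 Tris-acetate, 1 mmol L–1 EDTA, pH 8.0), and supercoiled (Form I) versus nicked circular (Form II) bands were scored.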

Data set [4] in a line: Drug localization in endosomes of human HeLa cells assessed as co-localization of compound with endosome at 2.5 x 10^-4 mol/L after 24 hrs in presence of endocytosis marker Alexa Fluor 594-conjugated dextran by fluorescence based inverted microscopic analysis. Type of data set: ADME, subcellular. The settings on record: 250 µM. In short, it runs like this: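 HeLa cells were co-incubated with the salt and an endocytosis marker at 37 °C, 5% CO2, for 24 h. Imaging used bright field, cyan fluorescence through a WU filter and red marker fluorescence through a WIY filter, and the images were merged to assess colocalization.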

Data set [5] concerns Enterobacteria phage phiX174. Description: Induction of DNA cleavage in supercoiled phiX174 RF I DNA assessed as DNA photo cleavage irradiated with 365 nm UVA-LED light in presence of DMSO measured up to 60 mins by RE-DYE based agarose gel electrophoresis method. In short, it runs like this: as §2
The subject of data set [6] is Enterobacteria phage phiX174. Description: Induction of DNA cleavage in supercoiled phiX174 RF I DNA assessed as DNA photo cleavage irradiated with 365 nm UVA-LED light in presence of t-BuOH measured up to 60 mins by RE-DYE based agarose gel electrophoresis method. In short, it runs like this: as §2
Data set [7] deals with Enterobacteria phage phiX174. Description: Induction of DNA cleavage in supercoiled phiX174 RF I DNA assessed as cleavage of supercoiled DNA in presence of UVA-LED irradiation with 365 nm light after 60 mins by RE-DYE based agarose gel electrophoresis method relative to control. In outline: as §2
The subject of data set [8] is HeLa. Description: Antiproliferative against human HeLa cells assessed as reduction in cell viability after 24 hrs by CCK-8 assay. Type of data set: functional, cell-based. In outline:
(§3)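 HeLa viability was read by CCK-8 after 1 h (acute) or 24 h (subacute) incubation with a concentration series of the salt. The top concentration was 2.5 × 10–4 mol L–1, limited by water solubility. IC50 was estimated, not determined.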
For orientation: Tetrazolium dyes change colour on reduction, which living cells bring about.

Data set [9] relates to HeLa. Description: Photocytotoxicity against human HeLa cells assessed as reduction in cell viability at 2.5 x 10^-4 mol/L preincubated for 24 hrs followed by irradiation with 365 nm UVA-LED light after 10 mins by CCK-8 assay. Type of data set: functional, cell-based. In outline: (§4)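 Salt-stained HeLa cells were irradiated with UVA-LED for 10, 30 or 60 min. Viability was read immediately after irradiation, or after a further 24 h at 37 °C in the dark. Irradiated cells without salt served as control.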

A short description of data set [10]: Drug distribution in human HeLa cells cytoplasm assessed as decrease in dot shaped cyan signals at 2.5 x 10^-4 mol/L after 24 hrs in presence of endocytosis marker Alexa Fluor 594-conjugated dextran followed by irradiation with 365 nm UVA-LED for 10 to 30 mins by fluorescence based inverted microscopic analysis. Particulars: 250 µM.
Data set [11] is described as follows: Drug distribution in human HeLa cells cytoplasm assessed as increase in super oxide anion level at 2.5 x 10^-4 mol/L preincubated for 24 hrs followed by irradiation with 365 nm UVA-LED light measured at 5 mins interval for 30 mins by MitoROS stress marker based laser confocal microscopic analysis. Type of data set: ADME, subcellular. The settings on record: 0.5 h, 250 µM. In short, it runs like this:
as §1

Data set [12] relates to HeLa. Description: Photocytotoxicity against human HeLa cells assessed as reduction in cell viability at 2.5 x 10^-4 mol/L preincubated for 24 hrs followed by irradiation with 365 nm UVA-LED light after 60 mins by CCK-8 assay. Type of data set: functional, cell-based. In short, it runs like this: as §4
Data set [13] relates to Enterobacteria phage phiX174. Description: Induction of DNA cleavage in supercoiled phiX174 RF I DNA assessed as formation of nicked circular DNA in presence of UVA-LED irradiation with 365 nm light after 10 mins by RE-DYE based agarose gel electrophoresis method. In short, it runs like this: as §2
Data set [14] deals with HeLa. Description: Antiproliferative activity against human HeLa cells assessed as reduction in cell viability by measuring mitochondrial damage at 2.5 x 10^-4 mol/L preincubated for 24 hrs followed by irradiation with 365 nm UVA-LED light after 30 mins by inverted microscopic analysis. Type of data set: functional, cell-based.
Data set [15] has as its system Enterobacteria phage phiX174. Description: Induction of DNA cleavage in supercoiled phiX174 RF I DNA assessed as DNA photo cleavage irradiated with 365 nm UVA-LED light in presence of NaN3 measured up to 60 mins by RE-DYE based agarose gel electrophoresis method. In outline:
as §2

Data set [16] deals with HeLa. Description: Photocytotoxicity against human HeLa cells assessed as reduction in cell viability at 2.5 x 10^-4 mol/L preincubated for 24 hrs followed by irradiation with 365 nm UVA-LED light after 30 mins by CCK-8 assay. Type of data set: functional, cell-based. In outline: as §4
Data set [17] concerns HeLa. Description: Induction of mitochondrial depolarization in human HeLa cells assessed at 2.5 x 10^-4 mol/L preincubated for 24 hrs followed by irradiation with 365 nm UVA-LED for 30 mins by JC-1 staining based inverted microscopic analysis. Type of data set: functional, cell-based. In short, it runs like this:
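Mitochondrial membrane potential was assessed by JC-1 in HeLa cells with or without the salt after UVA-LED irradiation for 0, 30 or 60 min. FCCP served as the depolarization positive control. Imaging used WIY and WU filters plus bright field.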

In data set [18] the test system is HeLa. Description: Induction of mitochondrial depolarization in human HeLa cells assessed at 2.5 x 10^-4 mol/L preincubated for 24 hrs followed by irradiation with 365 nm UVA-LED for 30 mins under hypoxic conditions by JC-1 staining based inverted microscopic analysis. Type of data set: functional, cell-based. In outline:
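The JC-1 mitochondrial membrane potential assay was run on salt-stained HeLa cells under UVA-LED irradiation in hypoxic conditions.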

In data set [19] the test system is HeLa. Description: Photocytotoxicity against human HeLa cells assessed as reduction in cell viability at 2.5 x 10^-4 mol/L preincubated for 24 hrs followed by irradiation with 365 nm UVA-LED light for 60 mins and measured after 24 hrs by CCK-8 assay. Type of data set: functional, cell-based. In outline:
as §4

Data set [20] can be described thus: Drug localization in human HeLa cells mitochondria at 2.5 x 10^-4 mol/L incubated for 24 hrs by Mitotracker Red staining based inverted microscopic analysis. The settings on record: 250 µM. Type of data set: ADME. In short, it runs like this: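 HeLa cells were stained with the salt and a mitochondrial marker, either without UVA-LED or with marker incubation after 30 min of UVA-LED irradiation. Overlap of cyan and red fluorescence was assessed.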

In data set [21] the test system is HeLa. Description: Antiproliferative against human HeLa cells assessed as reduction in cell viability at 0.08 x 10^-4 mol/L to 1.25 x 10^-4 mol/L after 24 hrs by CCK-8 assay. Type of data set: functional, cell-based. In outline: as §3
Data set [22] deals with HeLa. Description: Antiproliferative against human HeLa cells assessed as reduction in cell viability at 2.5 x 10^-4 mol/L after 24 hrs by CCK-8 assay. Type of data set: functional, cell-based. In short, it runs like this: as §3

`C[n+]1c(-c2ccccc2)c2ccccn2c1-c1n2ccccc2c(-c2ccccc2)[n+]1C.[I-].[I-]`: the outcome (in data set [1]; in data set [3]; in data set [5]; in data set [6]; in the data set with HeLa [12]; in [13]) was Active. The outcome (with HeLa [14]; in [15]; in the data set on HeLa [16]; in the data set on HeLa [17]; in the data set on HeLa [19]; in the data set with HeLa [22]) was Active. Further, the Drug uptake result is “Active” in data set [2]; “Active” in data set [4]; “Active” in data set [10]; “Active” in data set [11]; “Not Active” in data set [20]. In addition, in data set [7], the Activity came out at 100%. Moreover, the IC50 result in the data set with HeLa [8] was “Nd(Insoluble)”. Moreover, the result in the data set on HeLa [9], in the data set on HeLa [18] and in the data set with HeLa [21] was inactive.
